Experimental data reported in ChEMBL document CHEMBL1275246 (Bioorg Med Chem, 2010).

What was measured:
[1] = Drug uptake in iv dosed baboon occipital cortex in presence of metergoline; assay type: ADME, organism-based; details: papio anubis, in vivo
Method in brief: (§1)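 Baboons anesthetized (ketamine i.m., then isoflurane/N2O/O2). […] Dynamic 3D PET for 90 min, brain or torso in view. Region time-activity curves as decay-corrected %ID/cc.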

[2] = Drug uptake in iv dosed baboon occipital cortex in presence of altanserin; assay type: ADME, organism-based; details: papio anubis, in vivo
Method in brief: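 Baboon pretreated with altanserin 0.5 mg/kg, dissolved in 2% HCl in EtOH, diluted with saline to 30 mL, filter-sterilized (final pH ~5.5). Given 15 min before i.v. radiotracer. Anesthetized animal (ketamine, then isoflurane). 90-min dynamic 3D brain PET; region curves as decay-corrected %ID/cc.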

[3] = Drug uptake in iv dosed baboon occipital cortex in presence of citalopram; assay type: ADME, organism-based; details: papio anubis, in vivo
Method in brief: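 Citalopram-HBr 5.0 mg/kg (as free base) in 10 mL saline, filter-sterilized, i.v. bolus 20 min before radiotracer in anesthetized baboons. 90-min dynamic 3D brain PET. Region time-activity curves as decay-corrected %ID/cc.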

[4] = Fraction unbound in baboon plasma after 10 mins; assay type: ADME, cell-free; details: papio anubis
Method in brief: (§2)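 Radiotracer in saline added to pooled baboon plasma (from ≥4 animals). Mixed by inversion, incubated 10 min at room temperature. Total activity sampled. Plasma then centrifuged 10 min through a Centrifree ultrafiltration unit and filtrate counted. %unbound = filtrate activity ×100/total activity.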

Brain = assay: Biodistribution in iv dosed baboon brain after 2 to 10 mins by PET imaging analysis; assay type: ADME, organism-based; details: papio anubis, in vivo
Method in brief: (§3)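 Female Papio anubis baboons; ketamine 10 mg/kg i.m. induction, then O2/N2O/isoflurane (1–4%). Radiotracer given through a radial arm vein catheter. Dynamic 3D PET over 90 min (55 frames), brain or torso in field of view. Regions of interest drawn on summed images give time-activity curves as decay-corrected %injected dose/cc.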

[5] = Drug uptake in iv dosed baboon frontal cortex in presence of metergoline; assay type: ADME, organism-based; details: papio anubis, in vivo; method in brief: as §1
[6] = Plasma protein binding in baboon after 10 mins; assay type: ADME, cell-free; details: papio anubis, read-out: PPB; method in brief: as §2
[7] = Lipophilicity, log D of compound in phosphate buffer solution at pH 7.4; assay type: physicochemical
Method in brief: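 Formulated radiotracer partitioned between octanol and phosphate buffer pH 7.4: vortexed 2 min, centrifuged 2 min. Octanol layer serially re-extracted with fresh buffer to give six sample sets, each phase well-counted. logD = log(decay-corrected octanol activity ×10/decay-corrected buffer activity) for each set.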

[8] = Biodistribution in iv dosed baboon gall bladder by dynamic PET imaging analysis; assay type: ADME, organism-based; details: papio anubis, in vivo; method in brief: as §3
[9] = molecular target: 5-hydroxytryptamine receptor 5A (Homo sapiens) (UniProt P47898); assay: Displacement of [3H]LSD from human cloned 5HT5A receptor
[10] = molecular target: 5-hydroxytryptamine receptor 3A (Homo sapiens) (UniProt P46098); assay: Displacement of [3H]LY278584 from human cloned 5HT3 receptor
[11] = molecular target: 5-hydroxytryptamine receptor 4 (Homo sapiens) (UniProt Q13639); assay: Binding affinity to human cloned 5HT4 receptor
[12] = molecular target: 5-hydroxytryptamine receptor 2C (Rattus norvegicus) (UniProt P08909); assay: Displacement of [3H]Mesulergine from rat cloned 5HT2C receptor
[13] = molecular target: 5-hydroxytryptamine receptor 2B (Homo sapiens) (UniProt P41595); assay: Displacement of [3H]LSD from human cloned 5HT2B receptor
[14] = molecular target: 5-hydroxytryptamine receptor 1D (Homo sapiens) (UniProt P28221); assay: Displacement of [3H][…] from human cloned 5HT1D receptor
[15] = molecular target: 5-hydroxytryptamine receptor 1E (Homo sapiens) (UniProt P28566); assay: Displacement of [3H]5-HT from human cloned 5HT1E receptor
[16] = molecular target: 5-hydroxytryptamine receptor 1B (Homo sapiens) (UniProt P28222); assay: Displacement of [3H][…] from human cloned 5HT1B receptor
[17] = molecular target: 5-hydroxytryptamine receptor 1A (Homo sapiens) (UniProt P08908); assay: Displacement of [3H]8-OH-DPAT from human cloned 5HT1A receptor
[18] = molecular target: Alpha-2C adrenergic receptor (Homo sapiens) (UniProt P18825); assay: Displacement of [3H]clonidine from human cloned adrenergic alpha2c receptor
[19] = molecular target: Kappa-type opioid receptor (Rattus norvegicus) (UniProt P34975); assay: Displacement of [3H]U69593 from rat cloned kappa opioid receptor
[20] = molecular target: D(1A) dopamine receptor (Homo sapiens) (UniProt P21728); assay: Displacement of [3H][…] from human cloned dopamine D1 receptor
[21] = molecular target: D(2) dopamine receptor (Homo sapiens) (UniProt P14416); assay: Displacement of [3H]N-methylspiperone from human cloned dopamine D2 receptor
[22] = molecular target: D(3) dopamine receptor (Rattus norvegicus) (UniProt P19020); assay: Displacement of [3H]N-methylspiperone from rat cloned dopamine D3 receptor
[23] = molecular target: D(4) dopamine receptor (Homo sapiens) (UniProt P21917); assay: Displacement of [3H]N-methylspiperone from human cloned dopamine D4 receptor
[24] = molecular target: Histamine H2 receptor (Homo sapiens) (UniProt P25021); assay: Displacement of [3H]Tiotidine from human cloned histamine H2 receptor
[25] = molecular target: Histamine H4 receptor (Homo sapiens) (UniProt Q9H3N8); assay: Displacement of [3H]histamine from human cloned histamine H4 receptor
[26] = molecular target: Prostaglandin E2 receptor EP3 subtype (Homo sapiens) (UniProt P43115); assay: Displacement of [3H]PGE2 from human cloned EP3 receptor
[27] = molecular target: Prostaglandin E2 receptor EP4 subtype (Homo sapiens) (UniProt P35408); assay: Displacement of [3H]PGE2 from human cloned EP4 receptor
[28] = molecular target: Sodium-dependent noradrenaline transporter (Homo sapiens) (UniProt P23975); assay: Displacement of [3H]nisoxetine from human cloned NET
[29] = molecular target: Alpha-1A adrenergic receptor (Homo sapiens) (UniProt P35348); assay: Displacement of [3H]prazosin from human cloned adrenergic alpha1A receptor
[30] = molecular target: Alpha-1B adrenergic receptor (Homo sapiens) (UniProt P35368); assay: Displacement of [3H]prazosin from human cloned adrenergic Alpha-1B receptor
[31] = molecular target: Alpha-2A adrenergic receptor (Homo sapiens) (UniProt P08913); assay: Displacement of [3H]clonidine from human cloned adrenergic alpha-2a receptor
[32] = molecular target: Delta-type opioid receptor (Homo sapiens) (UniProt P41143); assay: Displacement of [3H]DADLE from human cloned delta opioid receptor
[33] = molecular target: Muscarinic acetylcholine receptor M2 (Homo sapiens) (UniProt P08172); assay: Displacement of [3H]QNB from human cloned muscarinic M2 receptor
[34] = molecular target: Muscarinic acetylcholine receptor M4 (Homo sapiens) (UniProt P08173); assay: Displacement of [3H]QNB from human cloned muscarinic M4 receptor
[35] = Biodistribution in iv dosed baboon heart by dynamic PET imaging analysis; assay type: ADME, organism-based; details: papio anubis, in vivo; method in brief: as §3
[36] = Biodistribution in iv dosed baboon heart by dynamic PET imaging analysis in presence of metergoline; assay type: ADME, organism-based; details: papio anubis, in vivo; method in brief: as §1

5-hydroxytryptamine receptor 1A (Homo sapiens), sequence (P08908 whole entry): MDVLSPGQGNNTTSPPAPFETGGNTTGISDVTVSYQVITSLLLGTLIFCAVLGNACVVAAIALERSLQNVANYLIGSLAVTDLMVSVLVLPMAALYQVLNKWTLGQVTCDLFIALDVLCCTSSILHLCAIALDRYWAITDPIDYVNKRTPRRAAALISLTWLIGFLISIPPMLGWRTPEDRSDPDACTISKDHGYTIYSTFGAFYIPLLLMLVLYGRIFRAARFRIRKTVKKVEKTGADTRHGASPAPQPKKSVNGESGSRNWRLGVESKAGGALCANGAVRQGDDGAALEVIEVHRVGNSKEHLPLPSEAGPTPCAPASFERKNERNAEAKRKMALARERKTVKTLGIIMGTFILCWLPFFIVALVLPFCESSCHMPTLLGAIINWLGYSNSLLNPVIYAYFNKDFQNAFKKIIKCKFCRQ
5-hydroxytryptamine receptor 1D (Homo sapiens), sequence (P28221 whole entry): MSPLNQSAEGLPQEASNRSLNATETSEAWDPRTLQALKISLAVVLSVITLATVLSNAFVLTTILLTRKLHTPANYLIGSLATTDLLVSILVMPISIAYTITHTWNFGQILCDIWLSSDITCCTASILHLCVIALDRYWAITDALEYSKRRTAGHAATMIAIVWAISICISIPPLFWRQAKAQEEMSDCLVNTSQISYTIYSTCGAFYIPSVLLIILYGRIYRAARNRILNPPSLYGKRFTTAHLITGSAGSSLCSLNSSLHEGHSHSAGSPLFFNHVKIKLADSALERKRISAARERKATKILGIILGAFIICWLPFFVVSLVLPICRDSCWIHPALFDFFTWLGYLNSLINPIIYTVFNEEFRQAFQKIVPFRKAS
5-hydroxytryptamine receptor 2B (Homo sapiens), sequence (P41595 whole entry): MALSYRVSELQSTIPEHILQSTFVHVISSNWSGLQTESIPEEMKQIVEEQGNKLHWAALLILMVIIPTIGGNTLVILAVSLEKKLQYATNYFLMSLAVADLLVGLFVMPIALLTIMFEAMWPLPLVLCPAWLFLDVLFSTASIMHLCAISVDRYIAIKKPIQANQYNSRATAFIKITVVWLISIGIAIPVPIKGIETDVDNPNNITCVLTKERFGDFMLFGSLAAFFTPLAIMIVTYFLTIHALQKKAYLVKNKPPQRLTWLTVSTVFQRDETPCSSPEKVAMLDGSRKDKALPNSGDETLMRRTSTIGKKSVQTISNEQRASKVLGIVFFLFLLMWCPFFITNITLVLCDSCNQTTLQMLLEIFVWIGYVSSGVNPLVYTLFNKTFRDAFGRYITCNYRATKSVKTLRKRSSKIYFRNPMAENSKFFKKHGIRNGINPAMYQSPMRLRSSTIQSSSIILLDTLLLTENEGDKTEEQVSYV
Delta-type opioid receptor (Homo sapiens), sequence (P41143 whole entry): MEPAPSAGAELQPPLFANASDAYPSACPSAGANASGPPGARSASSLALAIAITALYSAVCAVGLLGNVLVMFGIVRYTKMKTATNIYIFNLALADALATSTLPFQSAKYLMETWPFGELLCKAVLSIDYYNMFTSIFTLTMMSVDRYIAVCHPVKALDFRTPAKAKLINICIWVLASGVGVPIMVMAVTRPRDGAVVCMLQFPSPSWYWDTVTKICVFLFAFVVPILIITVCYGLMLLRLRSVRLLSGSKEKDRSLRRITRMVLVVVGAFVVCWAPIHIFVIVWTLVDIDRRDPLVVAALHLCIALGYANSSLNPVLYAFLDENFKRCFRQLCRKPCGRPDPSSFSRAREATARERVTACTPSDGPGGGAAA
Alpha-1A adrenergic receptor (Homo sapiens), sequence (P35348 whole entry): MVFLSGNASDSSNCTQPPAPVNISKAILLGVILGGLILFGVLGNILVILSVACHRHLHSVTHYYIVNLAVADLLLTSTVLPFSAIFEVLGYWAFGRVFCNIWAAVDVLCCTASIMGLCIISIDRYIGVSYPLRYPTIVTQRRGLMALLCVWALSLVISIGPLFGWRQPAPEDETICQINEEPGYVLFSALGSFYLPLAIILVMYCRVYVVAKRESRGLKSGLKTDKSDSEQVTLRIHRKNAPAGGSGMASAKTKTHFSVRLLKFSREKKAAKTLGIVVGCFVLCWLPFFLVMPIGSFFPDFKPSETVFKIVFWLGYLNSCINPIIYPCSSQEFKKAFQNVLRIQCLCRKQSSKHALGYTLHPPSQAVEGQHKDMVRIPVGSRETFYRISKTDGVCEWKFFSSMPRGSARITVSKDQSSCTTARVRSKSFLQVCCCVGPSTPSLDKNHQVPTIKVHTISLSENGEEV
D(1A) dopamine receptor (Homo sapiens), sequence (P21728 whole entry): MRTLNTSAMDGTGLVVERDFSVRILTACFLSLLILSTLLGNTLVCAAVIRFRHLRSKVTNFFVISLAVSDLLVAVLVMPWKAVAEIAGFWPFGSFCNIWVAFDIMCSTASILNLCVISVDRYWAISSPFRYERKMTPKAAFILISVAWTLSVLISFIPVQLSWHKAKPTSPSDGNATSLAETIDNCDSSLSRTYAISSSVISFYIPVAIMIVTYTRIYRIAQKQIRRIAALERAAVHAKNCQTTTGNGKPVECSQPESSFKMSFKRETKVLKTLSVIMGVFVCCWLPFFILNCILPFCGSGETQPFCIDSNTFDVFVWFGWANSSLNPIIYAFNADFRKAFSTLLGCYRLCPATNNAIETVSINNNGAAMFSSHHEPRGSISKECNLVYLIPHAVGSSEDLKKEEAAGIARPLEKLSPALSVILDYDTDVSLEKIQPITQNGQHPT
5-hydroxytryptamine receptor 1E (Homo sapiens), sequence (P28566 whole entry): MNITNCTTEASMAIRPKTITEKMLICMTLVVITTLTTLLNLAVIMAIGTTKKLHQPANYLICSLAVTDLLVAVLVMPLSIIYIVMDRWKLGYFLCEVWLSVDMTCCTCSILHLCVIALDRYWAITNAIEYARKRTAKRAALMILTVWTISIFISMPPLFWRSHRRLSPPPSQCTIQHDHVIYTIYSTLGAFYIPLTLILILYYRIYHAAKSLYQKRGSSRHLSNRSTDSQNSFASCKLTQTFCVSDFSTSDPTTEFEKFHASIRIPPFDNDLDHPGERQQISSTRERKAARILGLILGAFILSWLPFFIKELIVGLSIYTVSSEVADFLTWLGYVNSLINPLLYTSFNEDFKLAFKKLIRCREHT
Alpha-2A adrenergic receptor (Homo sapiens), sequence (P08913 whole entry): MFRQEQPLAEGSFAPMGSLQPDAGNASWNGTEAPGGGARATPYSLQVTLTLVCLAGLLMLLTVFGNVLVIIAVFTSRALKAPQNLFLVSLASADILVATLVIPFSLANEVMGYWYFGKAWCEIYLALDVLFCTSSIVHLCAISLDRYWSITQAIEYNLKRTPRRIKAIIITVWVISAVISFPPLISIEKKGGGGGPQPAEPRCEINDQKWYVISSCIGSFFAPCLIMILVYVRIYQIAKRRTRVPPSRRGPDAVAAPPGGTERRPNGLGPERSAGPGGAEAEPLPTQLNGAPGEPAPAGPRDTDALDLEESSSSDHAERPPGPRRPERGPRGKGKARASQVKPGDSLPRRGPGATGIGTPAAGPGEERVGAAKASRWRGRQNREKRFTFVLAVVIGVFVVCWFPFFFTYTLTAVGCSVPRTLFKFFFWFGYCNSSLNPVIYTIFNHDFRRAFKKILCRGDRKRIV
Alpha-2C adrenergic receptor (Homo sapiens), sequence (P18825 whole entry): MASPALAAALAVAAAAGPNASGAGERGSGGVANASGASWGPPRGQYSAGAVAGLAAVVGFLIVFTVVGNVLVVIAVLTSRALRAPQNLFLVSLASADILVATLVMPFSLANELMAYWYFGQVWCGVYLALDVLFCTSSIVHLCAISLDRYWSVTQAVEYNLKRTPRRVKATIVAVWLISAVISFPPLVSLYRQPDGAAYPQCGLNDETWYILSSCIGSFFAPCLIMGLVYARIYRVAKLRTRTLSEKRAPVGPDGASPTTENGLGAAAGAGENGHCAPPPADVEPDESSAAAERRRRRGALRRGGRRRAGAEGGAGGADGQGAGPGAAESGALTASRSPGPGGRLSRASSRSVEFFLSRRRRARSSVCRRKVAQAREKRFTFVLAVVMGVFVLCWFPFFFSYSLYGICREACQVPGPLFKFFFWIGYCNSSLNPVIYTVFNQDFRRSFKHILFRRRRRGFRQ
Histamine H4 receptor (Homo sapiens), sequence (Q9H3N8 whole entry): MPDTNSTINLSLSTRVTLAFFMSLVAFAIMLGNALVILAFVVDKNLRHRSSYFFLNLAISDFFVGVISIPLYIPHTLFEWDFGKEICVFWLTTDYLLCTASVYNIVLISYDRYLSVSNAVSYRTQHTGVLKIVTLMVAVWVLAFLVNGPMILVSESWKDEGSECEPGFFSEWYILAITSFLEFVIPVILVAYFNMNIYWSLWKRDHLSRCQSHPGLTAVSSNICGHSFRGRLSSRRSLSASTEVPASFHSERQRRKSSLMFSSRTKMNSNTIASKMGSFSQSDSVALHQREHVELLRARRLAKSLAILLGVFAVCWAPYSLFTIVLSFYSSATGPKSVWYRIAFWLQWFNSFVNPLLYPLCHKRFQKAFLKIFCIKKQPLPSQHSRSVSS
Muscarinic acetylcholine receptor M2 (Homo sapiens), sequence (P08172 whole entry): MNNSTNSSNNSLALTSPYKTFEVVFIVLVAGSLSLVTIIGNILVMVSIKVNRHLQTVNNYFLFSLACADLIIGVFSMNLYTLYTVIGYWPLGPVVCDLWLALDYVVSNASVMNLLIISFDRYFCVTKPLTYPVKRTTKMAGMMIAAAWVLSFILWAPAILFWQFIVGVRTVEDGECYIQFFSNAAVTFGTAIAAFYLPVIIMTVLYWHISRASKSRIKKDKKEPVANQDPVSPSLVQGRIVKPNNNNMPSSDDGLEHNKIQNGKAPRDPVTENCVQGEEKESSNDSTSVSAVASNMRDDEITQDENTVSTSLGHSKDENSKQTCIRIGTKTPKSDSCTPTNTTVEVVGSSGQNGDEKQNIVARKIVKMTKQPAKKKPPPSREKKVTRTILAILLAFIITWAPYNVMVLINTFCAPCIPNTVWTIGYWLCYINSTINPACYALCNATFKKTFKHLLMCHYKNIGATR

SMILES: CN1C[C@H](CN[11C](=O)OCc2ccccc2)C[C@@H]2c3cccc4c3c(cn4C)C[C@H]21 [[11C]-METERGOLINE]
- Drug uptake [1]: Not Active
- Drug uptake [2]: Not Active
- Drug uptake [3]: Active
- Fu [4]: 0.55%
- Drug uptake (Brain): 0.01 %ID
- Drug uptake [5]: Not Active
- fraction unbound at 10 min [6]: < 0.01
- logD [7]: 3.3
- Drug uptake [8]: 0.3 %ID

SMILES: CN1C[C@H](CNC(=O)OCc2ccccc2)C[C@@H]2c3cccc4c3c(cn4C)C[C@H]21 [METERGOLINE]
- Activity [9]: 562 nM
- Activity [10]: > 10 µM
- Activity [11]: 1270 nM
- Activity [12]: 9.5 nM
- Activity [13]: 2.6 nM
- Activity [14]: 0.9 nM
- Activity [15]: 1660 nM
- Activity [16]: 28 nM
- Activity [17]: 10 nM
- Activity [18]: 30 nM
- Activity [19]: 63.2 nM
- Activity [20]: 9 nM
- Activity [21]: 74 nM
- Activity [22]: 14 nM
- Activity [23]: 4.9 nM
- Activity [24]: 104 nM
- Activity [25]: 12.7 nM
- Activity [26]: 21.7 nM
- Activity [27]: 15.2 nM
- Activity [28]: 1130 nM
- Activity [29]: 30 nM
- Activity [30]: 123 nM
- Activity [31]: 31 nM
- Activity [32]: 18.9 nM
- Activity [33]: 17.7 nM
- Activity [34]: 36.9 nM
- Drug uptake [35]: Active
- Drug uptake [36]: Active
